From ChEMBL document CHEMBL4425104, “Structure-Based Design of Potent Nicotinamide Phosphoribosyltransferase Inhibitors with Promising in Vitro and in Vivo Antitumor Activities” (J Med Chem, 2016)

Legend:
[1] = target: T1, Nicotinamide phosphoribosyltransferase (Homo sapiens, UniProt P43490); assay: Inhibition of recombinant NAMPT (unknown origin) using nicotinamide as substrate measured every 5 mins for 30 mins in presence of recombinant NMNAT1
HeLa = assay: Cytotoxicity against human HeLa cells assessed as cell growth inhibition after 72 hrs by CCK-8 assay; assay type: functional
Procedure, shortened: (§1)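 HeLa, MCF7, H1975, U937 and MDA-MB-231 kept in RPMI or DMEM with 10% FBS and 1% pen/strep at 37 °C, 5% CO2. Seeded at 400-800 cells/well in 384-well format, exposed to a concentration series or solvent control for 72 h. CCK-8 added, absorbance read at 450 nm, IC50 fitted from dose-response curves.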

MCF7 = assay: Cytotoxicity against human MCF7 cells assessed as cell growth inhibition after 72 hrs by CCK-8 assay; assay type: functional; conditions: MCF7, 72 h; procedure, shortened: as §1
NCI-H1975 = assay: Cytotoxicity against human NCI-H1975 cells assessed as cell growth inhibition after 72 hrs by CCK-8 assay; assay type: functional; conditions: NCI-H1975, 72 h; procedure, shortened: as §1
U-937 = assay: Cytotoxicity against human U937 cells assessed as cell growth inhibition after 72 hrs by CCK-8 assay; assay type: functional; conditions: U-937, 72 h; procedure, shortened: as §1
MDA-MB-231 [2] = assay: Cytotoxicity against human MDA-MB-231 cells assessed as cell growth inhibition after 72 hrs by CCK-8 assay; assay type: functional; conditions: MDA-MB-231, 72 h; procedure, shortened: as §1
[3] = target: T1, Nicotinamide phosphoribosyltransferase; assay: Inhibition of NAMPT in human MCF7 cells assessed as decrease in NAD production after 24 hrs by NAD/NADH Glo assay; assay type: cell-based
Procedure, shortened: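 MCF-7 cells serum-starved over 12 h, then treated with compound or vehicle for 24 h. Washed in ice-cold PBS, lysed in 1% DTAB in 0.2 N NaOH diluted 1:1 with PBS, frozen at -80 °C.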

[4] = Cmax in Sprague-Dawley rat at 5 mg/kg, iv measured up to 24 hrs by LC-MS analysis; assay type: ADME, organism-based; design: dose 5 mg/kg, route intravenous; conditions: in vivo
[5] = Cmax in Sprague-Dawley rat at 25 mg/kg, po measured up to 24 hrs by LC-MS analysis; assay type: ADME, organism-based; design: dose 25 mg/kg, route oral; conditions: in vivo
[6] = Tmax in Sprague-Dawley rat at 5 mg/kg, iv by LC-MS analysis; assay type: ADME, organism-based; conditions: in vivo
[7] = Tmax in Sprague-Dawley rat at 25 mg/kg, po by LC-MS analysis; assay type: ADME, organism-based; conditions: in vivo
[8] = AUC (0 to infinity) in Sprague-Dawley rat at 5 mg/kg, iv measured up to 24 hrs by LC-MS analysis; assay type: ADME, organism-based; design: dose 5 mg/kg, time infinity, route intravenous; conditions: in vivo
[9] = AUC (0 to infinity) in Sprague-Dawley rat at 25 mg/kg, po measured up to 24 hrs by LC-MS analysis; assay type: ADME, organism-based; design: dose 25 mg/kg, route oral, time infinity; conditions: in vivo
[10] = Half life in Sprague-Dawley rat at 5 mg/kg, iv by LC-MS analysis; assay type: ADME, organism-based; conditions: in vivo
[11] = Half life in Sprague-Dawley rat at 25 mg/kg, po by LC-MS analysis; assay type: ADME, organism-based; conditions: in vivo
[12] = Plasma clearance in Sprague-Dawley rat at 5 mg/kg, iv measured up to 24 hrs by LC-MS analysis; assay type: ADME, organism-based
[13] = Plasma clearance in Sprague-Dawley rat at 25 mg/kg, po measured up to 24 hrs by LC-MS analysis; assay type: ADME, organism-based
[14] = Oral bioavailability in Sprague-Dawley rat at 25 mg/kg measured up to 24 hrs by LC-MS analysis; assay type: ADME, organism-based; conditions: in vivo
MDA-MB-231 [15] = assay: Antitumor activity against human MDA-MB-231 cells xenografted in nude SCID mouse assessed as tumor growth inhibition at 15 mg/kg, iv qd administered 4 days per week for 4 weeks; assay type: functional; conditions: MDA-MB-231, iv, read-out: TGI
Procedure, shortened: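 Female SCID nude mice, 6 weeks old, given 1 × 10^6 MDA-MB-231 cells into the lower left mammary fat pad. At 100–300 mm3 tumours, randomised to groups of n = 5 and dosed i.v. at 15 mg/kg or vehicle 4 days a week. Volume = L × W²/2; TGI = [1 − (T − T0)/(C − C0)] × 100 from mean volumes; body weight followed.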

[16] = Toxicity in nude SCID mouse assessed as mortality at 15 mg/kg, iv qd administered 4 days per week for 4 weeks; assay type: organism-based; conditions: in vivo
Procedure, shortened: (§2)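 Female SCID nude mice (6 weeks) bearing MDA-MB-231 orthotopic tumours (1 × 10^6 cells in lower left mammary fat pad). Randomised at tumour volume 100–300 mm3 into vehicle or treatment groups (n = 5). Dosing 15 mg/kg i.v., 4 days a week. Vehicle elsewhere given as 2% DMSO, 4% EtOH, 4% castor oil, 90% water. Body weight and mortality recorded during treatment.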

[17] = Toxicity in nude SCID mouse assessed as body weight loss at 15 mg/kg, iv qd administered 4 days per week for 4 weeks; assay type: organism-based; conditions: in vivo; procedure, shortened: as §2
[18] = Ratio of Cmax in Sprague-Dawley rat to IC50 for NAMPT in human MCF7 cells; assay type: ADME, cell-based

T1 sequence (P43490 whole entry): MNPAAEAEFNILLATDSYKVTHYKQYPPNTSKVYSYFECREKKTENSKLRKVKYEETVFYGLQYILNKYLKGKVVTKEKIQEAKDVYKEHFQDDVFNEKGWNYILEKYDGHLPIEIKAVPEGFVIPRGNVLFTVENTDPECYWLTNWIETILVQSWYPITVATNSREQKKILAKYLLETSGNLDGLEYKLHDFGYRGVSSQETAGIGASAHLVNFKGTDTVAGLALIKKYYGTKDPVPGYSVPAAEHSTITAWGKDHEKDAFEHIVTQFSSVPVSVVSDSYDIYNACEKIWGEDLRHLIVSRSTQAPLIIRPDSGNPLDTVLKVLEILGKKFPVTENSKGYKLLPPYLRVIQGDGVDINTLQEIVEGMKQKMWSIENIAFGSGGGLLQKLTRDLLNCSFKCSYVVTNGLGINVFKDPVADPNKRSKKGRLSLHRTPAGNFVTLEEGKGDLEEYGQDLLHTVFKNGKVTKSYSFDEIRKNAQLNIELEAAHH

SMILES | IC50 [1] [nM] | GI50 (HeLa) [nM] | GI50 (MCF7) [nM] | GI50 (NCI-H1975) [nM] | GI50 (U-937) [nM] | GI50 (MDA-MB-231 [2]) [nM] | further results
CCN(CCc1c[nH]c2ccccc12)Cc1ccc(CCCNC(=O)/C=C/c2cccnc2)cc1 | 873 | 200 | 41 | 314 | 48.3 | 76.4 | 
CN(CCc1c[nH]c2ccccc12)Cc1ccc(CCCNC(=O)/C=C/c2cccnc2)cc1 | 780 | 250 | 75.4 | 224 | 69.1 | 84.7 | 
CC(C)(C)OC(=O)N(CCc1c[nH]c2ccccc12)Cc1ccc(CCCNC(=O)/C=C/c2cccnc2)cc1 | 715 | 288 | 85.5 | 399 | 54.3 | 123 | 
O=C(/C=C/c1cccnc1)NCCCCC1CCN(C(=O)c2ccccc2)CC1 [DAPORINAD] |  | 1.34 | 0.29 | 3.95 | 0.36 | 0.78 | 
O=C(/C=C/c1cccnc1)NCCCc1ccc(CN(CCc2c[nH]c3ccccc23)Cc2ccccc2)cc1 | 1000 | 379 | 101 | 514 | 85.2 | 269 | 
CC(C)N(CCc1c[nH]c2ccccc12)Cc1ccc(CCCNC(=O)/C=C/c2cccnc2)cc1 | 702 | 90.7 | 22.4 | 79.7 | 24.2 | 30.5 | 
O=C(/C=C/c1cccnc1)NCCCc1ccc(CNCCc2c[nH]c3ccccc23)cc1 | 1410 | 405 | 86.9 | 963 | 187 | 358 | 
CC(C)N(CCc1c[nH]c2ccccc12)Cc1ccc(NCCCCCNC(=O)/C=C/c2cccnc2)cc1 | 25.3 | 0.5 | 0.13 | 1.61 | 0.25 | 0.15 | IC50 [3]: 0.155 nM; Cmax [4]: 3790 ng/mL; Cmax [5]: 108 ng/mL; Tmax [6]: 1.98 min; Tmax [7]: 2 h; AUC(0-inf) [8]: 1710 ng·h/mL; AUC(0-inf) [9]: 374 ng·h/mL; half-life [10]: 1.55 h; half-life [11]: 2.37 h; clearance [12]: 49 mL/min/kg; CL/F [13]: 1140 mL/min/kg; bioavailability [14]: 4.4%; inhibition in vivo at 15 mg/kg (MDA-MB-231 [15]): 73.8%; Activity [16]: Non-Toxic; Activity [17]: Non-Toxic; Ratio [18]: 500
CC(=O)O[C@H]1C(=O)[C@@]2(C)[C@H]([C@H](OC(=O)c3ccccc3)[C@]3(O)C[C@H](OC(=O)[C@H](O)[C@@H](NC(=O)c4ccccc4)c4ccccc4)C(C)=C1C3(C)C)[C@]1(OC(C)=O)CO[C@@H]1C[C@@H]2O [PACLITAXEL] |  | 2.34 | 4.38 | 5.77 | 2.12 | 8.67 | 

Further compounds by falling IC50 [1], results first:

IC50 [1] [nM] | SMILES | GI50 (HeLa) [nM] | GI50 (MCF7) [nM] | GI50 (NCI-H1975) [nM] | GI50 (U-937) [nM] | GI50 (MDA-MB-231 [2]) [nM] | further results
544 | CCCN(CCc1c[nH]c2ccccc12)Cc1ccc(CCCNC(=O)/C=C/c2cccnc2)cc1 | 55.7 | 23.8 | 109 | 28.1 | 36 | 
381 | CC(C)N(CCc1cccc(C(F)(F)F)c1)Cc1ccc(CCCCCNC(=O)/C=C/c2cccnc2)cc1 | 15.2 | 2.41 | 26.2 | 5.1 | 6.92 | 
362 | CC(C)N(CCc1ccc(C(F)(F)F)cc1)Cc1ccc(CCCCCNC(=O)/C=C/c2cccnc2)cc1 | 8.98 | 1.6 | 9.54 | 1.57 | 2.4 | 
285 | CC(C)N(CCc1ccccc1)Cc1ccc(CCCCCNC(=O)/C=C/c2cccnc2)cc1 | 19.6 | 7.18 | 61.3 | 6.21 | 10.1 | 
213 | CC(C)N(CCc1c[nH]c2ccccc12)Cc1ccc(CNC(=O)/C=C/c2cccnc2)cc1 | 173 | 75.1 | 335 | 77.9 | 134 | 
195 | CC(C)N(CCc1ccsc1)Cc1ccc(CCCCCNC(=O)/C=C/c2cccnc2)cc1 | 43.7 | 8.47 | 71.8 | 14.8 | 23.6 | 
181 | O=C(/C=C/c1cccnc1)NCCCc1ccc(CN(CCO)CCc2c[nH]c3ccccc23)cc1 | 69.4 | 18.1 | 107 | 18.3 | 31.4 | 
149 | CC(C)N(CCc1ccc(F)cc1)Cc1ccc(CCCCCNC(=O)/C=C/c2cccnc2)cc1 | 20.9 | 7.37 | 34.1 | 7.67 | 13.6 | 
120 | Cc1[nH]c2ccccc2c1CCN(Cc1ccc(CCCCCNC(=O)/C=C/c2cccnc2)cc1)C(C)C | 7.93 | 1.67 | 13.3 | 1.58 | 3.03 | 
99.6 | Cc1ccc(CCN(Cc2ccc(CCCCCNC(=O)/C=C/c3cccnc3)cc2)C(C)C)cc1 | 26.6 | 5.53 | 39.2 | 8.73 | 7.19 | 
82.5 | CC(C)N(Cc1ccccc1)Cc1ccc(CCCCCNC(=O)/C=C/c2cccnc2)cc1 | 40.1 | 6.37 | 49 | 11.1 | 12.6 | 
66.9 | CC(C)N(CCc1c[nH]c2ccccc12)Cc1ccc(CCCCCNC(=O)/C=C/c2cccnc2)cc1 | 3.23 | 0.63 | 4.2 | 0.61 | 0.89 | 
54.8 | COc1ccc(CCN(Cc2ccc(CCCCCNC(=O)/C=C/c3cccnc3)cc2)C(C)C)cc1 | 6.95 | 1.38 | 9.87 | 2.12 | 2.86 | 
52.7 | CC(C)N(CCc1c[nH]c2ccccc12)Cc1ccc(CCCCCCCNC(=O)/C=C/c2cccnc2)cc1 | 2.64 | 0.74 | 4.2 | 0.75 | 0.84 | 
